This is an account of results in ChEMBL document CHEMBL1667763, “4-anilinoquinoline triazines: a novel class of hybrid antimalarial agents” (Eur J Med Chem, 2011).

SMILES strings stand for the structures. Converted amounts (≈) assume the structure as drawn. The source made the active and inactive calls. The calls are words filed in the database; no cut-off is given here.

The subject of assay [1] is Plasmodium falciparum 3D7. In words: Selectivity index, IC50 for african green monkey Vero cells to IC50 for Plasmodium falciparum 3D7.
The subject of the next assay is Plasmodium falciparum. In words: Antimalarial activity against chloroquine-sensitive Plasmodium falciparum 3D7 infected in erythrocytes after 72 hrs by syber green 1 assay. The settings on record: 3D7, 72 h.
For assay [2], the system named is Plasmodium yoelii. In words: Antimalarial activity against chloroquine-resistant Plasmodium yoelii N-67 infected in Swiss mouse assessed as suppression of parasitaemia level at 50 mg/kg, ip qd for 4 days. In kind it is functional. The settings on record: route intraperitoneal. The method, boiled down: (§1)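 Swiss mice (22±2 g), groups of five, inoculated with 1×10^6 P. yoelii N-67 parasitized RBC on day 0; compounds as aqueous suspension with a few drops Tween 80, given intraperitoneally in 0.2 mL once daily days 0–3. Parasitemia from thin blood smears days 4–6, group mean % suppression vs untreated controls; survivors counted on day 28.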

In assay [3] the test system is Plasmodium yoelii. In words: Antimalarial activity against chloroquine-resistant Plasmodium yoelii N-67 infected in Swiss mouse assessed as mouse survival at 50 mg/kg, ip qd for 4 days. Type of assay: functional, organism-based. Also noted: dose 50 mg/kg. The gist of the method: as §1
Assay [4] in a line: Inhibition of beta-hematin formation after 16 hrs. Type of assay: functional. The method, boiled down: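 Plasma came from male Swiss mice (15–20 g) infected with 1 × 10⁵ infected RBCs. Blood was drawn at 50% parasitemia by cardiac puncture into 2.0% citrate and spun at 4 °C. Hemin substrate ([…]) and compound were incubated in 100 mM acetate buffer, pH 5.1, at 37 °C for 16 h with shaking. The pellet was washed in SDS buffers. IC50 was the mean of three experiments in triplicate.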

On to `CCN1CCN(c2nc(Nc3ccc(Nc4ccnc5cc(Cl)ccc45)cc3)nc(Nc3ccccc3C)n2)CC1`, for which the “Selectivity Index” value in assay [1] was found to be 2.58. The compound further had an IC50 with Plasmodium falciparum of 102 nM.
As to `CCN(CC)CCNc1nc(Nc2ccc(Nc3ccnc4cc(Cl)ccc34)cc2)nc(N2CCCCC2)n1`, in assay [1], the “Selectivity Index” value came to 59.71. In the assay with Plasmodium falciparum, this compound had an IC50 of 38.8 nM.
In the case of `CNc1nc(Nc2ccc(C)cc2)nc(Nc2ccc(Nc3ccnc4cc(Cl)ccc34)cc2)n1`, in the assay with Plasmodium yoelii [2], the Activity amounted to 100%. For the same compound, in the assay on Plasmodium yoelii [3], the result was inactive. In addition, the IC50 in assay [4] was found to be 3.16 µg/mL (≈ 6.54 µM); in the assay with Plasmodium falciparum, 6.41 nM. Also, the “Selectivity Index” value in assay [1] is 491.91.
With `Clc1ccc2c(Nc3ccc(Nc4nc(NCc5ccccc5)nc(N5CCCCC5)n4)cc3)ccnc2c1`, the “Selectivity Index” value in assay [1] is recorded as 98.42. Half-maximal inhibition with Plasmodium falciparum (IC50) was put at 235 nM.
For `Cc1ccc(Nc2nc(Nc3cccc(Nc4ccnc5cc(Cl)ccc45)c3)nc(N3CCN(C)CC3)n2)cc1`, in assay [1], the “Selectivity Index” value is 226.18. Further, half-maximal inhibition with Plasmodium falciparum (IC50) was put at 43.2 nM.
As to `Cc1ccccc1Nc1nc(Nc2ccc(Nc3ccnc4cc(Cl)ccc34)cc2)nc(NC2CCCCC2)n1`, the “Selectivity Index” value in assay [1] came out at 449.8. In the assay on Plasmodium falciparum, this compound returned a 50% inhibitory concentration (IC50) of 163 nM.
As to `Cc1ccc(Nc2nc(Nc3ccc(Nc4ccnc5cc(Cl)ccc45)cc3)nc(N3CCN(C)CC3)n2)cc1`, the “Selectivity Index” value in assay [1] is reported as 36.39. This compound displayed an IC50 in the assay on Plasmodium falciparum of 12.4 nM.
For `CNc1nc(Nc2ccccc2)nc(Nc2ccc(Nc3ccnc4cc(Cl)ccc34)cc2)n1`, the “Selectivity Index” value in assay [1] came to 290.68. Further, the midpoint of inhibition in the assay with Plasmodium falciparum, the IC50, lay at 19 nM.
On to `Cc1ccc(Nc2nc(NCCCN3CCOCC3)nc(Nc3ccc(Nc4ccnc5cc(Cl)ccc45)cc3)n2)cc1`, for which, in the assay with Plasmodium yoelii [2], the Activity stood at 100%. For the same compound, the outcome with Plasmodium yoelii [3] was inactive. The IC50 in assay [4] came to 2.85 µg/mL (≈ 4.78 µM); in the assay on Plasmodium falciparum it was 7.03 nM. Besides, in assay [1], the “Selectivity Index” value is 610.98.
In the case of `Clc1ccc2c(Nc3ccc(Nc4nc(NC5CCCCC5)nc(N5CCCCC5)n4)cc3)ccnc2c1`, the “Selectivity Index” value in assay [1] came out at 189.52. This compound returned an IC50 in the assay with Plasmodium falciparum of 313 nM.
Turning to `CCCCNc1nc(Nc2ccccc2)nc(Nc2ccc(Nc3ccnc4cc(Cl)ccc34)cc2)n1`, in the assay with Plasmodium yoelii [2], the Activity came to 100%. Also, in the assay on Plasmodium yoelii [3], the outcome was inactive. For the same compound, the IC50 in assay [4] came out at 3.08 µg/mL (≈ 6.03 µM); in the assay on Plasmodium falciparum it was 18.5 nM. Besides, the “Selectivity Index” value in assay [1] worked out at 287.22.
For `Clc1ccc2c(Nc3cccc(Nc4nc(NCCCN5CCOCC5)nc(Nc5ccccc5)n4)c3)ccnc2c1`, the “Selectivity Index” value in assay [1] came out at 90.51. In the assay with Plasmodium falciparum, the IC50 was determined as 111 nM.
Consider `CCN(CC)CCNc1nc(Nc2ccc(Nc3ccnc4cc(Cl)ccc34)cc2)nc(Nc2ccccc2C)n1`, for which, in assay [1], the “Selectivity Index” value was 136.49. For the same compound, half-maximal inhibition in the assay with Plasmodium falciparum (IC50) required 26.1 nM.
Take `CNc1nc(Nc2ccc(Nc3ccnc4cc(Cl)ccc34)cc2)nc(Nc2ccccc2C)n1`: the “Selectivity Index” value in assay [1] amounted to 240.35. This compound also gave an IC50 in the assay on Plasmodium falciparum of 37.6 nM.
Take `Clc1ccc2c(Nc3ccc(Nc4nc(NCc5ccccc5)nc(Nc5ccccc5)n4)cc3)ccnc2c1`: the “Selectivity Index” value in assay [1] was found to be 151.04. Besides, in the assay on Plasmodium falciparum, the IC50 was 33.6 nM.
As to `Cc1ccc(Nc2nc(NCc3ccccc3)nc(Nc3ccc(Nc4ccnc5cc(Cl)ccc45)cc3)n2)cc1`, the “Selectivity Index” value in assay [1] is reported as 79.44. In the assay on Plasmodium falciparum, this compound registered an IC50 of 63.5 nM.
The like results for `CN1CCN(c2nc(Nc3ccc(Nc4ccnc5cc(Cl)ccc45)cc3)nc(N3CCCCC3)n2)CC1` were, in that order, 106.35 and 34.8 nM.
For the compound `CCN(CC)CCNc1nc(Nc2ccc(C)cc2)nc(Nc2ccc(Nc3ccnc4cc(Cl)ccc34)cc2)n1`, the “Selectivity Index” value in assay [1] came to 64.38. In addition, the IC50 in the assay on Plasmodium falciparum was found to be 82.8 nM.
For the compound `CCCCNc1nc(Nc2ccc(Nc3ccnc4cc(Cl)ccc34)cc2)nc(Nc2ccccc2C)n1`, the Activity with Plasmodium yoelii [2] stood at 100%. The outcome in the assay on Plasmodium yoelii [3] was inactive. The figures for the IC50 (in assay [4]; in the assay with Plasmodium falciparum) were 2.96 µg/mL (≈ 5.64 µM) and 31.5 nM, respectively. Also, the “Selectivity Index” value in assay [1] is listed as 821.15.
For the compound `CCN1CCN(c2nc(Nc3ccccc3)nc(Nc3ccc(Nc4ccnc5cc(Cl)ccc45)cc3)n2)CC1`, the Activity in the assay with Plasmodium yoelii [2] is listed as 100%. Moreover, the result in the assay on Plasmodium yoelii [3] was inactive. The IC50 in assay [4] was found to be 2.69 µg/mL (≈ 4.87 µM); in the assay with Plasmodium falciparum, 5.92 nM. Also, the “Selectivity Index” value in assay [1] worked out at 192.66.
In the case of `CCN1CCN(c2nc(Nc3ccccc3)nc(Nc3cccc(Nc4ccnc5cc(Cl)ccc45)c3)n2)CC1`, the “Selectivity Index” value in assay [1] came out at 90.51. Also, inhibition in the assay with Plasmodium falciparum was half-maximal at 60.1 nM (IC50).
In the case of `CCN1CCN(c2nc(Nc3ccc(C)cc3)nc(Nc3cccc(Nc4ccnc5cc(Cl)ccc45)c3)n2)CC1`, the “Selectivity Index” value in assay [1] is listed as 229.5. This compound registered an IC50 in the assay on Plasmodium falciparum of 41 nM.
The like results for `Clc1ccc2c(Nc3ccc(Nc4nc(Nc5ccccc5)nc(NC5CCCCC5)n4)cc3)ccnc2c1` were, in that order, 76.97 and 64.8 nM.
For the compound `CCCCNc1nc(Nc2ccccc2)nc(Nc2cccc(Nc3ccnc4cc(Cl)ccc34)c2)n1`, the Activity in the assay with Plasmodium yoelii [2] is on record as 100%. The result in the assay with Plasmodium yoelii [3] was inactive. Further, the IC50 in assay [4] worked out at 2.55 µg/mL (≈ 4.99 µM); in the assay on Plasmodium falciparum it was 26.3 nM. For the same compound, the “Selectivity Index” value in assay [1] stood at 156.25.
`Cc1ccc(Nc2nc(N)nc(Nc3ccc(Nc4ccnc5cc(Cl)ccc45)cc3)n2)cc1`: in assay [1], the “Selectivity Index” value came out at 134.89. The same compound displayed an IC50 in the assay on Plasmodium falciparum of 11.9 nM.
For the compound `Nc1nc(Nc2ccccc2)nc(Nc2ccc(Nc3ccnc4cc(Cl)ccc34)cc2)n1`, the “Selectivity Index” value in assay [1] is listed as 132.63. For the same compound, inhibition in the assay on Plasmodium falciparum was half-maximal at 41.5 nM (IC50).
Take `Cc1ccccc1Nc1nc(Nc2ccc(Nc3ccnc4cc(Cl)ccc34)cc2)nc(N2CCN(C)CC2)n1`: in assay [1], the “Selectivity Index” value is 16.33. This compound also returned an IC50 with Plasmodium falciparum of 18.9 nM.
The like results for `Cc1ccccc1Nc1nc(NCc2ccccc2)nc(Nc2ccc(Nc3ccnc4cc(Cl)ccc34)cc2)n1` were, in that order, 2129.68 and 27.8 nM.
With `CN1CCN(c2nc(Nc3ccccc3)nc(Nc3ccc(Nc4ccnc5cc(Cl)ccc45)cc3)n2)CC1`, the “Selectivity Index” value in assay [1] came out at 92.06. Also, the half-maximal inhibitory concentration (IC50) in the assay with Plasmodium falciparum stood at 5.85 nM.
As for `Cc1ccc(Nc2nc(Nc3ccc(Nc4ccnc5cc(Cl)ccc45)cc3)nc(NC3CCCCC3)n2)cc1`, the “Selectivity Index” value in assay [1] came out at 137.42. In addition, in the assay on Plasmodium falciparum, the IC50 stood at 74 nM.
As for `CCN(CC)CCNc1nc(Nc2ccccc2)nc(Nc2cccc(Nc3ccnc4cc(Cl)ccc34)c2)n1`, the “Selectivity Index” value in assay [1] was 135.37. The same compound showed an IC50 in the assay on Plasmodium falciparum of 292 nM.
`CCN1CCN(c2nc(Nc3ccc(C)cc3)nc(Nc3ccc(Nc4ccnc5cc(Cl)ccc45)cc3)n2)CC1`: in assay [1], the “Selectivity Index” value was 35.61. Inhibition in the assay with Plasmodium falciparum was half-maximal at 11.9 nM (IC50).
For the compound `CCCCNc1nc(Nc2ccc(C)cc2)nc(Nc2ccc(Nc3ccnc4cc(Cl)ccc34)cc2)n1`, the “Selectivity Index” value in assay [1] came out at 101.03. Moreover, inhibition in the assay on Plasmodium falciparum was half-maximal at 44.5 nM (IC50).
In the case of `CN1CCN(c2nc(Nc3ccccc3)nc(Nc3cccc(Nc4ccnc5cc(Cl)ccc45)c3)n2)CC1`, the “Selectivity Index” value in assay [1] was determined as 223.4. For the same compound, the IC50 in the assay with Plasmodium falciparum was determined as 47.2 nM.
Regarding `CCN(CC)CCNc1nc(Nc2ccccc2)nc(Nc2ccc(Nc3ccnc4cc(Cl)ccc34)cc2)n1`, the “Selectivity Index” value in assay [1] turned out to be 79.47. The compound also showed an IC50 in the assay on Plasmodium falciparum of 60.4 nM.
In the case of `Cc1ccccc1Nc1nc(NCCCN2CCOCC2)nc(Nc2ccc(Nc3ccnc4cc(Cl)ccc34)cc2)n1`, the “Selectivity Index” value in assay [1] stood at 418.75. Moreover, half-maximal inhibition in the assay with Plasmodium falciparum (IC50) was put at 13.4 nM.
On to `Cc1ccccc1Nc1nc(N)nc(Nc2ccc(Nc3ccnc4cc(Cl)ccc34)cc2)n1`, for which the “Selectivity Index” value in assay [1] worked out at 163.54. In the assay on Plasmodium falciparum, this compound had an IC50 of 29.6 nM.
For the compound `CCN(CC)CCCC(C)Nc1ccnc2cc(Cl)ccc12` (stereo not drawn) [CHLOROQUINE], half-maximal inhibition in assay [4] (IC50) was put at 3.65 µg/mL (≈ 11.4 µM).

In general, IC50 refers to the concentration that gives 50% inhibition.
